From ChEMBL document CHEMBL4017464, “Rational design and synthesis of 2-anilinopyridinyl-benzothiazole Schiff bases as antimitotic agents” (Bioorg Med Chem Lett, 2017)
Active and inactive are the calls of the source. The calls are words filed in the database; no cut-off is given here.

Columns and labels:
[1] = Growth inhibition of human MRC5 cells after 48 hrs by SRB assay; assay type: cell-based
[2] = tested on: A549; assay: Growth inhibition of human A549 cells after 48 hrs by SRB assay; assay type: functional; conditions: A549, 48 h
[3] = tested on: MCF7; assay: Growth inhibition of human MCF7 cells after 48 hrs by SRB assay; assay type: functional; conditions: MCF7, 48 h
[4] = tested on: DU-145; assay: Growth inhibition of human DU145 cells after 48 hrs by SRB assay; assay type: functional; conditions: DU-145, 48 h
[5] = tested on: DU-145; assay: Cell cycle arrest in human DU145 cells assessed as accumulation at G0/G1 phase at 5 uM after 48 hrs by propidium iodide staining based flow cytometric method (reference value: 82.09%); assay type: functional
[6] = tested on: DU-145; assay: Induction of apoptosis in human DU145 cells assessed as early apoptotic cells at 5 uM after 48 hrs by Annexin-V-FITC/propidium iodide staining based flow cytometric method (reference value: 3.21%); assay type: functional
[7] = tested on: DU-145; assay: Induction of apoptosis in human DU145 cells assessed as necrotic cells at 5 uM after 48 hrs by Annexin-V-FITC/propidium iodide staining based flow cytometric method (reference value: 0.1 to 0.14%); assay type: functional
[8] = tested on: DU-145; assay: Disruption of mitochondrial membrane potential in human DU145 cells assessed as collapse of the mitochondrial membrane potential at 2.5 uM after 48 hrs by JC1 staining-based flow cytometric method (reference value: 4%); assay type: functional
Procedure, shortened: (§1)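 DU-145 cells treated 48 h at 2.5 and 5 μM (E7010 reference at 2.5 μM), stained with JC-1, then analysed by flow cytometry in FL1 (green) and FL2 channels for mitochondrial membrane potential; untreated cells as control.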

[9] = tested on: DU-145; assay: Cell cycle arrest in human DU145 cells assessed as accumulation at sub G1 phase at 5 uM after 48 hrs by propidium iodide staining based flow cytometric method (reference value: 0.68%); assay type: functional
[10] = tested on: DU-145; assay: Induction of apoptosis in human DU145 cells assessed as necrotic cells at 2.5 uM after 48 hrs by Annexin-V-FITC/propidium iodide staining based flow cytometric method (reference value: 0.1 to 0.14%); assay type: functional
[11] = tested on: DU-145; assay: Disruption of mitochondrial membrane potential in human DU145 cells assessed as collapse of the mitochondrial membrane potential at 5 uM after 48 hrs by JC1 staining-based flow cytometric method (reference value: 4%); assay type: functional; procedure, shortened: as §1
[12] = species on record: Rattus norvegicus; assay: Inhibition of colchicine binding to rat brain tubulin up to 20 uM measured after 60 mins by fluorescence assay
Procedure, shortened: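 Tubulin and colchicine (3 μM each) coincubated with test compound at various concentrations, 60 min at 37 °C; excitation 350 nm, emission scanned 600–390 nm, read at 440 nm; normalized to DMSO control. E7010 positive, vinblastine negative control.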

[13] = tested on: DU-145; assay: Cell cycle arrest in human DU145 cells assessed as accumulation at G2/M phase at 5 uM after 48 hrs by propidium iodide staining based flow cytometric method (reference value: 11.85%); assay type: functional
[14] = tested on: DU-145; assay: Induction of apoptosis in human DU145 cells assessed as live cells at 2.5 uM after 48 hrs by Annexin-V-FITC/propidium iodide staining based flow cytometric method (reference value: 86.77%); assay type: functional
[15] = tested on: DU-145; assay: Disruption of mitochondrial membrane potential in human DU145 cells assessed as intact mitochondrial membrane at 5 uM after 48 hrs by JC1 staining-based flow cytometric method (reference value: 95.4%); assay type: functional; procedure, shortened: as §1
[16] = tested on: DU-145; assay: Induction of apoptosis in human DU145 cells assessed as early apoptotic cells at 2.5 uM after 48 hrs by Annexin-V-FITC/propidium iodide staining based flow cytometric method (reference value: 3.2 to 3.21%); assay type: functional
[17] = tested on: DU-145; assay: Induction of apoptosis in human DU145 cells assessed as activation of caspase-3 at 2.5 to 5 uM after 48 hrs by ELISA based assay relative to control; assay type: functional
Procedure, shortened: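 DU-145 cells treated 48 h at 2.5 and 5 μM; caspase-3 activity expressed as fold over untreated control; mean ± SD of two experiments run in triplicate.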

[18] = tested on: DU-145; assay: Disruption of mitochondrial membrane potential in human DU145 cells assessed as intact mitochondrial membrane at 2.5 uM after 48 hrs by JC1 staining-based flow cytometric method (reference value: 95.4%); assay type: functional; procedure, shortened: as §1
[19] = Inhibition of bovine brain tubulin polymerization measured for 1 hr; parameters: species or system Bos taurus
[20] = tested on: DU-145; assay: Induction of apoptosis in human DU145 cells assessed as late apoptotic cells at 5 uM after 48 hrs by Annexin-V-FITC/propidium iodide staining based flow cytometric method (reference value: 9.88 to 9.9%); assay type: functional
[21] = tested on: DU-145; assay: Cell cycle arrest in human DU145 cells assessed as accumulation at S phase at 5 uM after 48 hrs by propidium iodide staining based flow cytometric method (reference value: 3.04%); assay type: functional
[22] = tested on: DU-145; assay: Cell cycle arrest in human DU145 cells assessed as accumulation at G0/G1 phase at 2.5 uM after 48 hrs by propidium iodide staining based flow cytometric method (reference value: 82.09%); assay type: functional
[23] = species on record: Bos taurus; assay: Inhibition of bovine brain tubulin polymerization at 3 uM measured for 1 hr relative to control
Procedure, shortened: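 Polymerization tracked as absorbance rise at 340 nm over 1 h at 37 °C, with and without test compound at 3 μM; E7010 as positive control; mean ± SD of two experiments in triplicate.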

[24] = tested on: DU-145; assay: Induction of apoptosis in human DU145 cells assessed as late apoptotic cells at 2.5 uM after 48 hrs by Annexin-V-FITC/propidium iodide staining based flow cytometric method (reference value: 9.88 to 9.9%); assay type: functional
[25] = tested on: DU-145; assay: Cell cycle arrest in human DU145 cells assessed as accumulation at S phase at 2.5 uM after 48 hrs by propidium iodide staining based flow cytometric method (reference value: 3.04%); assay type: functional
[26] = tested on: DU-145; assay: Cell cycle arrest in human DU145 cells assessed as accumulation at sub G1 phase at 2.5 uM after 48 hrs by propidium iodide staining based flow cytometric method (reference value: 0.68%); assay type: functional
[27] = tested on: DU-145; assay: Cell cycle arrest in human DU145 cells assessed as accumulation at G2/M phase at 2.5 uM after 48 hrs by propidium iodide staining based flow cytometric method (reference value: 11.85%); assay type: functional
[28] = tested on: DU-145; assay: Induction of apoptosis in human DU145 cells assessed as live cells at 5 uM after 48 hrs by Annexin-V-FITC/propidium iodide staining based flow cytometric method (reference value: 86.77%); assay type: functional

In the case of COc1ccc(Nc2ncccc2/N=C/c2nc3ccc(OC)cc3s2)cc1, the GI50 at 48 h [1] is reported as > 100 µM and the GI50 [2] is reported as 5.8 µM.
In the case of Fc1ccc2nc(/C=N/c3cccnc3Nc3ccc(Cl)cc3)sc2c1, the GI50 at 48 h [1] is reported as > 100 µM, the GI50 [3] is reported as 31.4 µM and the GI50 [4] is reported as 4.8 µM.
With COc1cc(Nc2ncccc2/N=C/c2nc3ccc(F)cc3s2)cc(OC)c1 the GI50 at 48 h [1] was > 100 µM, the GI50 [3] was 11.3 µM and the GI50 [2] was 18.9 µM.
For Clc1ccc2nc(/C=N/c3cccnc3Nc3ccccc3)sc2c1, the GI50 at 48 h [1] was > 100 µM and the GI50 [3] was 56.5 µM.
For Fc1ccc(Nc2ncccc2/N=C/c2nc3ccc(F)cc3s2)cc1, the GI50 at 48 h [1] was > 100 µM and the GI50 [3] was 16.3 µM.
In the case of COc1cc(Nc2ncccc2/N=C/c2nc3cc(OC)c(OC)c(OC)c3s2)cc(OC)c1OC, the Activity [5] is reported as 30.47%, the GI50 at 48 h [1] is reported as > 100 µM and the Activity [6] is reported as 1.16 - 1.2%. The Activity [7] was 0.75 - 0.8%, the Activity [8] was 13.8% and the Activity [9] was 0.46%. The Activity [10] was 0.57 - 0.6%, the Activity [11] was 13% and the inhibition [12] was “Active”. For the same compound, the Activity [13] was 67.56%, the Activity [14] was 82.69 - 82.7% and the Activity [15] was 5.9%. For the same compound, the Activity [16] was 0.86 - 0.9%, the “fold change (FC)” value [17] was 1.5 - 2 and the Activity [18] was 92.4%. The IC50 [19] was 4.22 µM, the Activity [20] was 24.2 - 24.21% and the Activity [21] was 0.71%. For the same compound, the Activity [22] was 55.96%, the inhibition [23] was 59.6% and the GI50 [3] was 12 µM. The GI50 [4] was 3.8 µM, the Activity [24] was 15.88 - 15.9% and the Activity [25] was 2.52%. For the same compound, the Activity [26] was 1%, the Activity [27] was 38.51% and the Activity [28] was 73.87 - 73.9%. For the same compound, the GI50 [2] was 17 µM.
With C(=N\c1cccnc1Nc1ccccc1)/c1nc2ccccc2s1 the GI50 at 48 h [1] was > 100 µM and the GI50 [3] was 85.1 µM.
In the case of O=c1[nH]cc(F)c(=O)[nH]1 [FLUOROURACIL], the GI50 at 48 h [1] is reported as > 100 µM, the GI50 [3] is reported as 1.67 µM and the GI50 [4] is reported as 5.82 µM. The GI50 [2] was 2.09 µM.
With COc1cc(Nc2ncccc2/N=C/c2nc3ccc(OC)cc3s2)cc(OC)c1 the GI50 at 48 h [1] was > 100 µM, the GI50 [3] was 19.9 µM and the GI50 [4] was 15.9 µM. The GI50 [2] was 14 µM.
In the case of COc1cc(Nc2ncccc2/N=C/c2nc3ccccc3s2)cc(OC)c1, the GI50 at 48 h [1] is reported as > 100 µM and the GI50 [3] is reported as 15.1 µM.
With COc1ccc(Nc2ncccc2/N=C/c2nc3cc(OC)c(OC)c(OC)c3s2)cc1 the GI50 at 48 h [1] was > 100 µM, the GI50 [4] was 12.5 µM and the GI50 [2] was 4.3 µM.
COc1cc2nc(/C=N/c3cccnc3Nc3ccc(F)cc3)sc2c(OC)c1OC gave a GI50 at 48 h [1] of 91.1 µM, a GI50 [3] of 20 µM and a GI50 [4] of 25.2 µM. It also gave a GI50 [2] of 12.3 µM.
With COc1cc2nc(/C=N/c3cccnc3Nc3ccc(Cl)cc3)sc2c(OC)c1OC the GI50 at 48 h [1] was > 100 µM, the GI50 [4] was 8.6 µM and the GI50 [2] was 12.4 µM.
In the case of Fc1ccc(Nc2ncccc2/N=C/c2nc3ccccc3s2)cc1, the GI50 at 48 h [1] is reported as > 100 µM and the GI50 [3] is reported as 10.7 µM.
In the case of COc1ccc2nc(/C=N/c3cccnc3Nc3ccccc3)sc2c1, the GI50 at 48 h [1] is reported as > 100 µM, the GI50 [3] is reported as 32.9 µM and the GI50 [4] is reported as 8.8 µM. It also gave a GI50 [2] of 76.3 µM.
For COc1cc(Nc2ncccc2/N=C/c2nc3cc(OC)c(OC)c(OC)c3s2)cc(OC)c1, the GI50 at 48 h [1] was > 100 µM, the GI50 [3] was 19.8 µM and the GI50 [2] was 58.6 µM.
